Results published in ChEMBL document CHEMBL3243929, “Cannabinoids. 2. Synthesis and central nervous system activities of some B-ring homocannabinoid derivatives and related lactones” (1977).
Calls of active or inactive are those of the source. The rule behind the calls is not given here.

How the values were obtained:
Mus musculus [1] = assay: CNS activity in po dosed mouse assessed as decrease in early exploratory behavior in activity cage; assay type: functional; details: read-out: MED
How it was run: (§1)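 Oral dosing in mice, with a 20 mg/kg po screening dose. Active compounds were titrated down to a minimum effective dose. Vehicle controls were given on the same injection-volume basis.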

Rattus norvegicus [2] = assay: CNS activity in rat assessed as increase in latency to kill at 10 mg/kg, po by muricidal rat test; assay type: functional, organism-based; parameters: dose 10 mg/kg
How it was run: (§2)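 Oral dosing in rats in the septal-lesioned and muricidal assays, with a 10 mg/kg po screening dose. Active compounds were titrated down to a minimum effective dose. Vehicle controls were given on the same injection-volume basis.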

Rattus norvegicus [3] = assay: CNS activity in rat assessed as decrease in septal-lesioned-induced hyperactivity at 10 mg/kg, po by septal-lesioned rat test; assay type: functional, organism-based; parameters: dose 10 mg/kg; how it was run: as §2
Rattus norvegicus [4] = assay: CNS activity in po dosed rat assessed as increase in latency to kill by muricidal rat test; assay type: functional; details: read-out: MED; how it was run: as §2
Mus musculus [5] = assay: CNS activity in mouse assessed as decrease in early exploratory behavior in activity cage at 20 mg/kg, po; assay type: functional, organism-based; parameters: dose 20 mg/kg; how it was run: as §1
Rattus norvegicus [6] = assay: CNS activity in po dosed rat assessed as decrease in septal-lesioned-induced hyperactivity by septal-lesioned rat test; assay type: functional; details: read-out: MED; how it was run: as §2

SMILES	minimal effective dose (Mus musculus [1])	Activity (Rattus norvegicus [2])	Activity (Rattus norvegicus [3])	minimal effective dose (Rattus norvegicus [4])	Activity (Mus musculus [5])	minimal effective dose (Rattus norvegicus [6])
CCCCCCC(C)(C)c1cc(O)c2c(c1)OCC(C)(C)C1=C2CC(C)CC1 (centres undefined)	20 mg/kg	inactive	inactive	–	–	–
CCCCCc1cc(O)c2c(c1)OC(C)(C)[C@@H]1CCC(C)=C[C@@H]21 [DRONABINOL]	10 mg/kg	–	inactive	5 mg/kg	–	–
CCCCCCC(C)(C)c1cc(O)c2c3c(c(=O)oc2c1)CCC(C)C3 (centres undefined)	–	inactive	inactive	–	inactive	–
CCCCCCC(C)(C)c1cc(O)c2c(c1)OC(C)(C)CC1=C2CC(C)CC1 (centres undefined)	2.5 mg/kg	–	inactive	2.5 mg/kg	–	–
CCCCCCC(C)(C)c1cc(O)c2c(c1)OC(=O)CC1=C2CC(C)CC1 (centres undefined)	5 mg/kg	–	inactive	5 mg/kg	–	–
CCCCCCC(C)(C)c1cc(O)c2c(c1)OCCC1=C2CC(C)CC1 (centres undefined)	1.25 mg/kg	–	–	1.25 mg/kg	–	1.25 mg/kg
CCCCCCC(C)(C)c1cc(O)c2c(c1)OC(=O)C(C)(C)C1=C2CC(C)CC1 (centres undefined)	–	inactive	inactive	–	inactive	–
CCCCCCC(C)(C)c1cc(O)c2c(c1)OC(C)(C)C1=C2CC(C)CC1 (centres undefined)	0.62 mg/kg	–	–	0.62 mg/kg	–	1.25 mg/kg
